Test results reported in ChEMBL document CHEMBL4431336, “Ligand-based virtual screen for the discovery of novel M5 inhibitor chemotypes” (Bioorg Med Chem Lett, 2016).
Calls of active or inactive are those of the source. The calls are words filed in the database; no cut-off is given here.

What was measured:
[1] = target: T1, Muscarinic acetylcholine receptor M5 (Homo sapiens, UniProt P08912); test: Antagonist activity at human muscarinic M5 receptor assessed as inhibition of acetylcholine-induced calcium response; assay type: functional
T1 sequence (P08912 whole entry): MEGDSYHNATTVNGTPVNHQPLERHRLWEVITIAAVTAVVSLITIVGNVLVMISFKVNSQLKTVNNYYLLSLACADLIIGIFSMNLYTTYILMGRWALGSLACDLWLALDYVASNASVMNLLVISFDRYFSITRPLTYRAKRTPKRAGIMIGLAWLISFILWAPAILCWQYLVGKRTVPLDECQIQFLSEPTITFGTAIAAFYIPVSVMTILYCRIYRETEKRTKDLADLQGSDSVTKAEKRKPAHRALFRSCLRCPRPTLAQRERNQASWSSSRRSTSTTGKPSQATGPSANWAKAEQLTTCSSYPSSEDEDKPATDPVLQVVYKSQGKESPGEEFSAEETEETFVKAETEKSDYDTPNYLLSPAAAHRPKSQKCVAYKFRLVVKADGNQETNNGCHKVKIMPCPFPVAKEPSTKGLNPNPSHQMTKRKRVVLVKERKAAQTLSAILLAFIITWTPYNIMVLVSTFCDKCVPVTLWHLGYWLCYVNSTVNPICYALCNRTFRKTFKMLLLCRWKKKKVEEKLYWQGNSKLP
Procedure, shortened: (§1)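 Concentration–response curves (10-point) run in cells expressing human M1, M2, M3, M4 or M5 receptors, n=3. IC50 comes from the curves, with pIC50 also reported. The residual ACh response at 30 μM is given as % ACh min (mean±SEM).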

[2] = target: T2, Muscarinic acetylcholine receptor M5 (Homo sapiens) (UniProt P08912); test: Antagonist activity at human muscarinic M5 receptor assessed as inhibition of acetylcholine-induced calcium response at 30 uM; assay type: functional; procedure, shortened: as §1
T2 sequence (whole entry): T1 sequence (P08912 whole entry)

[3] = target: T2, Muscarinic acetylcholine receptor M5 (Homo sapiens); test: Antagonist activity at human muscarinic M5 receptor assessed as inhibition of acetylcholine-induced calcium response at 10 uM; assay type: functional
Procedure, shortened: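 Single-point functional assay in hM5 cells challenged with an EC80 of ACh, compound at 10 μM. Result is % inhibition, averaged from three determinations.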

[4] = target: T3, Muscarinic acetylcholine receptor M2 (Homo sapiens) (UniProt P08172); test: Antagonist activity at human muscarinic M2 receptor assessed as minimum acetylcholine-induced calcium response at 30 uM; assay type: functional; design: scale not given: the % may be the effect or the level left; procedure, shortened: as §1
T3 sequence (whole entry): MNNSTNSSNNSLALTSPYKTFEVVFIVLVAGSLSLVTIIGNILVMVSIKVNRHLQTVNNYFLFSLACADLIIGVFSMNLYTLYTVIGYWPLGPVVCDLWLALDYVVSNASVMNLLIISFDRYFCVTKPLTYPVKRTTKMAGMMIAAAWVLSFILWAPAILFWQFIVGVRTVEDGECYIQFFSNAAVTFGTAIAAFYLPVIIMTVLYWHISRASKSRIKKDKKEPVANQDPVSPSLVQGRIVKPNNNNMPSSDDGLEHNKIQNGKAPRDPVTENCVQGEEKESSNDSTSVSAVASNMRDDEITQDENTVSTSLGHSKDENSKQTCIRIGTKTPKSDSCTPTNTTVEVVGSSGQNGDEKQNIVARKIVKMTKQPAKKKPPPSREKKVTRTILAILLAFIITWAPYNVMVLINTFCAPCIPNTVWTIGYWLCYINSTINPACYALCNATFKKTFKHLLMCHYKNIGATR

[5] = target: T1, Muscarinic acetylcholine receptor M5; test: Displacement of [3H]NMS from human muscarinic M5 receptor
Procedure, shortened: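 Competition binding against [3H]-N-methylscopolamine in membranes prepared from cells expressing human M5, n=3.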

[6] = target: T4, Muscarinic acetylcholine receptor M1 (Homo sapiens) (UniProt P11229); test: Antagonist activity at human muscarinic M1 receptor assessed as minimum acetylcholine-induced calcium response at 30 uM; assay type: functional; design: scale not given: the % may be the effect or the level left; procedure, shortened: as §1
T4 sequence (whole entry): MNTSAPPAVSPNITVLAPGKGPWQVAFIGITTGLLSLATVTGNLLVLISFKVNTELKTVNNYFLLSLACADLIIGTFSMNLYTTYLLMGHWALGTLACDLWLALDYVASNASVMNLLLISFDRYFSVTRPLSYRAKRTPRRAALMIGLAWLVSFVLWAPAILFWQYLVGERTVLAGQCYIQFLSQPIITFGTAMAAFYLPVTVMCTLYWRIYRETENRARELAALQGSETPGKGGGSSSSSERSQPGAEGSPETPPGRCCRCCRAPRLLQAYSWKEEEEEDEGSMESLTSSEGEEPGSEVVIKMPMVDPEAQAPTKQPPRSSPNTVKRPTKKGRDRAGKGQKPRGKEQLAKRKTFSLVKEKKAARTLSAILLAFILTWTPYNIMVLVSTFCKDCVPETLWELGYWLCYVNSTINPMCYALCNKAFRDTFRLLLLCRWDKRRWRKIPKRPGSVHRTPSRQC

[7] = target: T2, Muscarinic acetylcholine receptor M5 (Homo sapiens); test: Antagonist activity at human muscarinic M5 receptor assessed as minimum acetylcholine-induced calcium response at 30 uM; assay type: functional; design: scale not given: the % may be the effect or the level left; procedure, shortened: as §1
[8] = target: T5, Muscarinic acetylcholine receptor M3 (Homo sapiens, UniProt P20309); test: Antagonist activity at human muscarinic M3 receptor assessed as inhibition of acetylcholine-induced calcium response; assay type: functional; procedure, shortened: as §1
Target sequence in this assay (P20309 whole entry): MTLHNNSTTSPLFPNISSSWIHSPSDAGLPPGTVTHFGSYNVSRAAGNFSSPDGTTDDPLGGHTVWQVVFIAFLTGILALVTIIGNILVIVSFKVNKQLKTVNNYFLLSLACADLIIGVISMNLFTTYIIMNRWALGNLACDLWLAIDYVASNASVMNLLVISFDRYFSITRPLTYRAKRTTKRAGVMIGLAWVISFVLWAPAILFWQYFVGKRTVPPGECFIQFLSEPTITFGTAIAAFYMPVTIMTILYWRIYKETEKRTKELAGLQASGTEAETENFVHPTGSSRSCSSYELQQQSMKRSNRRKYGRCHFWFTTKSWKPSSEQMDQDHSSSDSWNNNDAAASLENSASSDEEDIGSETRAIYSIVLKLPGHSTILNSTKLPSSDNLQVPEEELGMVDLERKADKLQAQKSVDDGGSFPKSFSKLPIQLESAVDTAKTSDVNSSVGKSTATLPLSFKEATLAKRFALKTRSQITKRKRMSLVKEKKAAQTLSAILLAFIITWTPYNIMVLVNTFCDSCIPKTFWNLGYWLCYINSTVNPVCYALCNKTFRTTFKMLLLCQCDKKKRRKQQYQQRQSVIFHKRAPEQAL

[9] = target: T2, Muscarinic acetylcholine receptor M5 (Homo sapiens); test: Antagonist activity at human muscarinic M5 receptor assessed as minimum acetylcholine-induced calcium response at 10 uM; assay type: functional; design: scale not given: the % may be the effect or the level left
[10] = target: T6, Muscarinic acetylcholine receptor M1 (Homo sapiens, UniProt P11229); test: Antagonist activity at human muscarinic M1 receptor assessed as inhibition of acetylcholine-induced calcium response; assay type: functional; procedure, shortened: as §1
T6 sequence (P11229 whole entry): T4 sequence (whole entry)

[11] = target: T7, Muscarinic acetylcholine receptor M4 (Homo sapiens, UniProt P08173); test: Antagonist activity at human muscarinic M4 receptor assessed as inhibition of acetylcholine-induced calcium response; assay type: functional; procedure, shortened: as §1
T7 sequence (P08173 whole entry): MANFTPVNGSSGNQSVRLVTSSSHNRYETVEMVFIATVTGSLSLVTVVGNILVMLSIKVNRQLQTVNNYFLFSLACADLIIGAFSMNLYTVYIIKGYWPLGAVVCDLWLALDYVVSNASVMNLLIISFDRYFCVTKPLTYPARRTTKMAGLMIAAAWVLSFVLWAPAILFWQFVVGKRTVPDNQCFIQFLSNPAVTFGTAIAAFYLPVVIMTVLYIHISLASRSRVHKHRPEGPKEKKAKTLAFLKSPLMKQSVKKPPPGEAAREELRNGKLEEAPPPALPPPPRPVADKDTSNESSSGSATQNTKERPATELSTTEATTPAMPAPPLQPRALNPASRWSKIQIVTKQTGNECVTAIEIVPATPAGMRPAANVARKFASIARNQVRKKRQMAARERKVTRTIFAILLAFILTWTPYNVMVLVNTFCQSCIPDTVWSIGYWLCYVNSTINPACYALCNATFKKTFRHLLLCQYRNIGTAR

[12] = target: T8, Muscarinic acetylcholine receptor M2 (Homo sapiens, UniProt P08172); test: Antagonist activity at human muscarinic M2 receptor assessed as inhibition of acetylcholine-induced calcium response; assay type: functional; procedure, shortened: as §1
T8 sequence (P08172 whole entry): T3 sequence (whole entry)

[13] = target: T9, Muscarinic acetylcholine receptor M4 (Homo sapiens) (UniProt P08173); test: Antagonist activity at human muscarinic M4 receptor assessed as minimum acetylcholine-induced calcium response at 30 uM; assay type: functional; design: scale not given: the % may be the effect or the level left; procedure, shortened: as §1
T9 sequence (whole entry): T7 sequence (P08173 whole entry)

[14] = target: T5, Muscarinic acetylcholine receptor M3; test: Antagonist activity at human muscarinic M3 receptor assessed as minimum acetylcholine-induced calcium response at 30 uM; assay type: functional; design: scale not given: the % may be the effect or the level left; procedure, shortened: as §1
Target sequence in this assay (P20309 whole entry, looked up): as the sequence (P20309 whole entry) above

| IC50 ([1]; read-out: IC50) [µM] | inhibition [3] | SMILES | other results |
| --- | --- | --- | --- |
| > 10 |  | CCN(C(=O)Cn1cc(-c2ccccc2)c(N2CCOCC2)n1)c1cccc(C)c1 | inhibition [2]: 40% |
| > 10 | 83% | Cc1c(S(=O)(=O)N2CCC3(CC2)OCCS3)cnn1C |  |
| > 10 | 45% | Cc1nn(C)c(C)c1S(=O)(=O)N1CCC2(CC1)OCCO2 |  |
|  | inactive | Cn1cnc(S(=O)(=O)N2CCC3(CC2)OCCS3)c1 |  |
| 3.86 to 6.2 |  | Cc1nn(C)c(C)c1S(=O)(=O)N1CCC2(CC1)OCCS2 | Activity [4]: 37%; IC50 ([1]; read-out: pIC50 (converted)): 0.661 µM; Ki [5]: 2700 nM; Imax [3]: 50 to 88%; Activity [6]: 61%; Activity [7]: 16%; IC50 [8]: > 10 µM; Activity [9]: 12.6%; IC50 [10]: > 10 µM; IC50 [11]: > 10 µM; IC50 [12]: > 10 µM; Activity [13]: 55%; Activity [14]: 55% |
| > 10 | 62% | O=S(=O)(c1cc(F)cc(F)c1)N1CCC2(CC1)OCCS2 |  |
| 0.246 |  | COc1ccc([C@@]23c4ccccc4C(=O)N2CCN3C(=O)c2cc(F)c(F)c(F)c2)cc1C | IC50 [8]: > 30 µM; IC50 [10]: > 30 µM; IC50 [11]: > 30 µM; IC50 [12]: > 30 µM |
|  | inactive | Cc1nn(C)cc1S(=O)(=O)N1CCC2(CC1)OCCS2 |  |
| > 10 | 55% | O=S(=O)(c1cc(F)c(F)c(F)c1)N1CCC2(CC1)OCCS2 |  |
| > 10 | 40% | Cc1noc(C)c1S(=O)(=O)N1CCC2(CC1)OCCS2 |  |
| > 10 | 86% | Cc1nn(C)c(C)c1S(=O)(=O)N1CCC2(CC1)SCCS2 |  |
| > 10 |  | Cc1noc(C)c1CCc1nnc2scc(-c3ccc(Cl)cc3)n12 | inhibition [2]: 40% |
| 5.16 |  | Fc1cc(F)cc(-c2nnc(Cc3nc(-c4ccc5c(c4)OCO5)no3)o2)c1 | Imax [3]: 70%; IC50 [10]: 2.8 µM; IC50 [11]: > 10 µM; IC50 [12]: 0.93 µM |
| > 10 | 37% | Cc1nn(C)c(C)c1S(=O)(=O)N1CCC2(CCCO2)CC1 |  |
| > 10 | 83% | O=S(=O)(c1ccc(F)c(Cl)c1)N1CCC2(CC1)OCCS2 |  |
| > 10 | 27% | Cn1cc(S(=O)(=O)N2CCC3(CC2)OCCS3)cn1 |  |
